Tests used:
Format in all cases: ADME, organism-based
Rattus norvegicus [1] = organism: Rattus norvegicus; assay: Ratio of distribution of the [131I]-labeled compound at 5 min in rat lung over uptake in blood; settings: other tissue
In short: (§1)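 Male Sprague-Dawley rats (200–300 g, fed ad libitum), ether-anesthetized, got a tail-vein bolus of 0.2 mL saline containing 10–20 μCi 131I compound and were decapitated at the stated time. Organs were weighed and gamma-counted against a serially diluted external standard. Organ/blood ratio was calculated from % dose per gram of organ. Animal numbers per time point were 1–4.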

Rattus norvegicus [2] = organism: Rattus norvegicus; assay: The distribution of the 131 I-labeled compound at 30 min was evaluated in rat kidney as Percent of injected dose in the total organ; settings: in vivo, 0.5 h
In short: (§2)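 Male Sprague-Dawley rats (200–300 g, free access to food and water), lightly ether-anesthetized and restrained, received a 0.2 mL saline tail-vein bolus of 10–20 μCi 131I-labeled compound. They were decapitated at the stated time, and organs were excised, weighed and gamma-counted. Percent injected dose was determined against a calibrated external standard made by serial dilution of the injectate. n = 1–4 rats.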

Rattus norvegicus [3] = organism: Rattus norvegicus; assay: The distribution of the 131 I-labeled compound at 5 min was evaluated in rat brain as Percent of injected dose in the total organ; settings: in vivo; in short: as §2
Rattus norvegicus [4] = organism: Rattus norvegicus; assay: The distribution of the 131 I-labeled compound at 30 min was evaluated in rat kidney as Percent of injected dose per gram in the organ; settings: in vivo, 0.5 h; in short: as §2
Rattus norvegicus [5] = organism: Rattus norvegicus; assay: The distribution of the 131 I-labeled compound at 30 min was evaluated in rat lung as Percent of injected dose per gram in the organ; settings: in vivo, 0.5 h; in short: as §2
Rattus norvegicus [6] = organism: Rattus norvegicus; assay: Ratio of distribution of the [131I]-labeled compound at 5 min in rat liver over uptake in blood; settings: other tissue; in short: as §1
Rattus norvegicus [7] = organism: Rattus norvegicus; assay: Ratio of distribution of the [131I]-labeled compound at 30 min in rat brain over uptake in blood; settings: 0.5 h; in short: as §1
Rattus norvegicus [8] = organism: Rattus norvegicus; assay: The distribution of the 131 I-labeled compound at 5 min was evaluated in rat kidney as Percent of injected dose in the total organ; settings: in vivo; in short: as §2
Rattus norvegicus [9] = organism: Rattus norvegicus; assay: The distribution of the 131 I-labeled compound at 5 min was evaluated in rat brain as Percent of injected dose per gram in the organ; settings: in vivo; in short: as §2
Rattus norvegicus [10] = organism: Rattus norvegicus; assay: The distribution of the 131 I-labeled compound at 5 min was evaluated in rat heart as Percent of injected dose in the total organ; settings: in vivo; in short: as §2
Rattus norvegicus [11] = organism: Rattus norvegicus; assay: The distribution of the 131 I-labeled compound at 5 min was evaluated in rat liver as Percent of injected dose per gram in the organ; settings: in vivo; in short: as §2
Rattus norvegicus [12] = organism: Rattus norvegicus; assay: The distribution of the 131 I-labeled compound at 30 min was evaluated in rat brain as Percent of injected dose per gram in the organ; settings: in vivo, 0.5 h; in short: as §2
Rattus norvegicus [13] = organism: Rattus norvegicus; assay: Ratio of distribution of the [131I]-labeled compound at 30 min in rat heart over uptake in blood; settings: other tissue, 0.5 h; in short: as §1
Rattus norvegicus [14] = organism: Rattus norvegicus; assay: The distribution of the 131 I-labeled compound at 30 min was evaluated in rat brain as Percent of injected dose in the total organ; settings: in vivo, 0.5 h; in short: as §2
Rattus norvegicus [15] = organism: Rattus norvegicus; assay: The distribution of the 131 I-labeled compound at 5 min was evaluated in rat liver as Percent of injected dose in the total organ; settings: in vivo; in short: as §2
Rattus norvegicus [16] = organism: Rattus norvegicus; assay: The distribution of the 131 I-labeled compound at 5 min was evaluated in rat blood as Percent of injected dose per gram in the organ; settings: in vivo; in short: as §2
Rattus norvegicus [17] = organism: Rattus norvegicus; assay: The distribution of the 131 I-labeled compound at 5 min was evaluated in rat heart as Percent of injected dose per gram in the organ; settings: in vivo; in short: as §2
Rattus norvegicus [18] = organism: Rattus norvegicus; assay: Ratio of distribution of the [131I]-labeled compound at 5 min in rat heart over uptake in blood; settings: other tissue; in short: as §1
Rattus norvegicus [19] = organism: Rattus norvegicus; assay: The distribution of the 131 I-labeled compound at 30 min was evaluated in rat heart as Percent of injected dose in the total organ; settings: in vivo, 0.5 h; in short: as §2
Rattus norvegicus [20] = organism: Rattus norvegicus; assay: Ratio of distribution of the [131I]-labeled compound at 30 min in rat lung over uptake in blood; settings: other tissue, 0.5 h; in short: as §1
Rattus norvegicus [21] = organism: Rattus norvegicus; assay: The distribution of the 131 I-labeled compound at 30 min was evaluated in rat blood as Percent of injected dose per gram in the organ; settings: in vivo, 0.5 h; in short: as §2
Rattus norvegicus [22] = organism: Rattus norvegicus; assay: Ratio of distribution of the [131I]-labeled compound at 30 min in rat liver over uptake in blood; settings: other tissue, 0.5 h; in short: as §1
Rattus norvegicus [23] = organism: Rattus norvegicus; assay: The distribution of the 131 I-labeled compound at 5 min was evaluated in rat lung as Percent of injected dose per gram in the organ; settings: in vivo; in short: as §2
Rattus norvegicus [24] = organism: Rattus norvegicus; assay: The distribution of the 131 I-labeled compound at 30 min was evaluated in rat liver as Percent of injected dose per gram in the organ; settings: in vivo, 0.5 h; in short: as §2
Rattus norvegicus [25] = organism: Rattus norvegicus; assay: The distribution of the 131 I-labeled compound at 30 min was evaluated in rat liver as Percent of injected dose in the total organ; settings: in vivo, 0.5 h; in short: as §2
Rattus norvegicus [26] = organism: Rattus norvegicus; assay: The distribution of the 131 I-labeled compound at 30 min was evaluated in rat heart as Percent of injected dose per gram in the organ; settings: in vivo, 0.5 h; in short: as §2
Rattus norvegicus [27] = organism: Rattus norvegicus; assay: Ratio of distribution of the [131I]-labeled compound at 5 min in rat brain over uptake in blood; in short: as §1
Rattus norvegicus [28] = organism: Rattus norvegicus; assay: The distribution of the 131 I-labeled compound at 5 min was evaluated in rat kidney as Percent of injected dose per gram in the organ; settings: in vivo; in short: as §2
Rattus norvegicus [29] = organism: Rattus norvegicus; assay: Ratio of distribution of the [131I]-labeled compound at 30 min in rat kidney over uptake in blood; settings: other tissue, 0.5 h; in short: as §1
Rattus norvegicus [30] = organism: Rattus norvegicus; assay: Ratio of distribution of the [131I]-labeled compound at 5 min in rat kidney over uptake in blood; settings: other tissue; in short: as §1

SMILES | Ratio (Rattus norvegicus [1]) | Dose (Rattus norvegicus [3]) | Dose (Rattus norvegicus [5]) | Ratio (Rattus norvegicus [6]) | Ratio (Rattus norvegicus [7]) | Dose (Rattus norvegicus [9]) | Dose (Rattus norvegicus [10]) | Dose (Rattus norvegicus [11]) | Dose (Rattus norvegicus [12]) | Ratio (Rattus norvegicus [13]) | Dose (Rattus norvegicus [14]) | Dose (Rattus norvegicus [15]) | Dose (Rattus norvegicus [16]) | Dose (Rattus norvegicus [17]) | Ratio (Rattus norvegicus [18]) | Dose (Rattus norvegicus [19]) | Ratio (Rattus norvegicus [20]) | Dose (Rattus norvegicus [21]) | Ratio (Rattus norvegicus [22]) | Dose (Rattus norvegicus [23]) | further results
CCN(CC)C(C)Cc1cc(OC)c(I)cc1OC (centres undefined) | 29 | 0.78% | 1.2% | 5.5 | 4.3 | 0.39% | 0.4% | 0.46% | 0.13% | 2.3 | 0.26% | 6% | 0.07% | 0.35% | 5 | 0.2% | 20 | 0.06% | 8.1 | 2% | Dose (Rattus norvegicus [2]): 1.1%; Dose (Rattus norvegicus [4]): 0.39%; Dose (Rattus norvegicus [8]): 1.8%; Dose (Rattus norvegicus [24]): 0.32%; Dose (Rattus norvegicus [25]): 4.3%; Dose (Rattus norvegicus [26]): 0.14%; Ratio (Rattus norvegicus [27]): 5.6; Dose (Rattus norvegicus [28]): 0.69%
CNC(C)Cc1cc(OC)c(I)cc1OC (centres undefined) | 42 | 0.97% | 3.2% | 5.4 | 2.2 | 0.57% | 0.65% | 0.76% | 0.62% | 1.9 | 1% | 5.3% | 0.14% | 0.93% | 6.6 | 0.32% | 11.4 | 0.28% | 6.4 | 5.9% | Dose (Rattus norvegicus [24]): 1.8%; Dose (Rattus norvegicus [25]): 11%; Dose (Rattus norvegicus [26]): 0.53%; Ratio (Rattus norvegicus [27]): 4.1
COc1cc(CC(C)NC(C)C)c(OC)cc1I (centres undefined) | 31 | 1.2% | 2.8% | 4.4 | 1.3 | 0.66% | 0.79% | 1.1% | 0.3% | 1.9 | 0.52% | 7.2% | 0.25% | 1.2% | 4.8 | 0.29% | 12 | 0.23% | 5.2 | 7.7% | Dose (Rattus norvegicus [24]): 1.2%; Dose (Rattus norvegicus [25]): 6%; Dose (Rattus norvegicus [26]): 0.44%; Ratio (Rattus norvegicus [27]): 2.6
COc1cc(CC(C)N(C)C)c(OC)cc1I (centres undefined) | 16 | 3.4% | 1.7% | 5.5 | 5 | 1.8% | 1.1% | 1.1% | 0.55% | 2.4 | 1.1% | 16% | 0.2% | 0.8% | 4 | 0.28% | 15 | 0.11% | 8.1 | 3.1% | Dose (Rattus norvegicus [2]): 2.4%; Dose (Rattus norvegicus [4]): 0.9%; Dose (Rattus norvegicus [8]): 6.8%; Ratio (Rattus norvegicus [29]): 8.4; Ratio (Rattus norvegicus [30]): 5.5; Dose (Rattus norvegicus [24]): 0.89%; Dose (Rattus norvegicus [25]): 12%; Dose (Rattus norvegicus [26]): 0.26%; Ratio (Rattus norvegicus [27]): 9; Dose (Rattus norvegicus [28]): 2.4%
COc1cc(CC(C)N(C)C(C)C)c(OC)cc1I (centres undefined) | 1.1 | 0.23% | 0.38% | 1.6 | 0.09 | 0.12% | 0.39% | 0.76% | 0.05% | 0.36 | 0.1% | 10% | 0.5% | 0.34% | 0.68 | 0.24% | 0.72 | 0.53% | 0.6 | 0.53% | Dose (Rattus norvegicus [2]): 1.1%; Dose (Rattus norvegicus [4]): 0.38%; Dose (Rattus norvegicus [8]): 1.5%; Ratio (Rattus norvegicus [29]): 0.72; Ratio (Rattus norvegicus [30]): 1.1; Dose (Rattus norvegicus [24]): 0.32%; Dose (Rattus norvegicus [25]): 4.6%; Dose (Rattus norvegicus [26]): 0.19%; Ratio (Rattus norvegicus [27]): 0.24; Dose (Rattus norvegicus [28]): 0.53%
COc1cc(CC(C)NCCCN(C)C)c(OC)cc1I (centres undefined) | 34 | 0.05% | 5.4% | 6 | 0.3 | 0.03% | 1.9% | 0.66% | 0.02% | 21 | 0.04% | 11% | 0.11% | 1.8% | 17 | 1.6% | 77 | 0.07% | 7.8 | 3.8% | Dose (Rattus norvegicus [2]): 5.7%; Dose (Rattus norvegicus [4]): 2%; Dose (Rattus norvegicus [8]): 57%; Ratio (Rattus norvegicus [29]): 29; Ratio (Rattus norvegicus [30]): 16; Dose (Rattus norvegicus [24]): 0.55%; Dose (Rattus norvegicus [25]): 7.7%; Dose (Rattus norvegicus [26]): 1.5%; Ratio (Rattus norvegicus [27]): 0.3; Dose (Rattus norvegicus [28]): 2%
COc1cc(CC(C)NCc2ccccc2)c(OC)cc1I (centres undefined) | 69 | 1.1% | 5% | 6 | 2.5 | 0.64% | 0.77% | 0.72% | 0.5% | 2.5 | 0.9% | 4% | 0.12% | 1.1% | 9.2 | 0.34% | 25 | 0.2% | 4.7 | 8.3% | Dose (Rattus norvegicus [24]): 0.95%; Dose (Rattus norvegicus [25]): 5.4%; Dose (Rattus norvegicus [26]): 0.5%; Ratio (Rattus norvegicus [27]): 5.3
CCCCCCNC(C)Cc1cc(OC)c(I)cc1OC (centres undefined) | 47 | 0.63% | 4.3% | 5.4 | 3.4 | 0.37% | 1.5% | 0.58% | 0.57% | 2.1 | 0.97% | 4.6% | 0.16% | 2.1% | 13 | 0.25% | 25 | 0.17% | 9.4 | 7.5% | Dose (Rattus norvegicus [24]): 1.6%; Dose (Rattus norvegicus [25]): 9.4%; Dose (Rattus norvegicus [26]): 0.36%; Ratio (Rattus norvegicus [27]): 2.3
COc1cc(CC(C)NN)c(OC)cc1I (centres undefined) | 2.4 | 0.72% | 0.26% | 3.6 | 0.5 | 0.37% | 0.4% | 1.3% | 0.08% | 7.1 | 0.14% | 12% | 0.36% | 0.46% | 1.9 | 0.15% | 1.5 | 0.17% | 1.7 | 0.87% | Dose (Rattus norvegicus [2]): 1.5%; Dose (Rattus norvegicus [4]): 0.77%; Dose (Rattus norvegicus [8]): 2.2%; Ratio (Rattus norvegicus [29]): 4.5; Ratio (Rattus norvegicus [30]): 3.3; Dose (Rattus norvegicus [24]): 0.29%; Dose (Rattus norvegicus [25]): 5%; Dose (Rattus norvegicus [26]): 1.2%; Ratio (Rattus norvegicus [27]): 1; Dose (Rattus norvegicus [28]): 1.2%
